# Only some compounds are listed: those with a hit (about 1.8% of all), similar ones and a draw of the others.
# CSN inh – inhibitors of human CSN-mediated cullin deneddylation | Q92905 | Purified CSN, SCF-Nedd8-OG deneddylation, fluorescence polarization | inhibition, % at 12.5 µM | 360,000 tested, 0.38% active;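 active means pattern-corrected inhibition above about 35%, with an unprinted fluorescence ratio check between 0.5 and 1.5, limit read from the data, passing the limit was not always enough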;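 further: 0% = enzyme with substrate and 100% = substrate without enzyme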
#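 test system = HEK293T-derived human Csn5 enzyme | amount = 0.24 nM Csn5 enzyme, final concentration | medium = Tris/NaCl/DTT buffer, pH 7.5 | schedule = 90 min reaction at room temperature | signal = FP | evaluation = inhibition of Csn5 cleavage, % | compound dosing = single dose of 12.5 µM compound with 0.25% DMSO | probe or stimulus = 10 nM SCFSkp2-Nedd8OG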
# HNF4A DNA FP – change in binding of human HNF4 alpha to DNA; HNF4a-FITC DNA binding, fluorescence polarization, 1 h; P41235; 360,000 tested, 0.3% active; activity change, % at 10 µM; in the data active means activity change above about 30%, passing the limit was not always enough
# UBC9 SUMO inh – SUMOylation inhibition; P63279; HTRF SUMOylation assay, SAE1/SAE2 + UBC9, in vitro; 290,000 tested, 0.36% active; inhibition, % at 35 µM; in the data active means inhibition above about 50%, passing the limit was not always enough
# Target sequence (P63279 whole entry, looked up): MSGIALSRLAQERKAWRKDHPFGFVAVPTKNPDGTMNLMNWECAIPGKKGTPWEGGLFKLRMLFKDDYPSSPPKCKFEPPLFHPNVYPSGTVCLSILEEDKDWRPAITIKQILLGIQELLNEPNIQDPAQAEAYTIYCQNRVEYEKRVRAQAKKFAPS
# SENP1 FRET inh – SENP1 (human) catalytic domain inhibition; inhibition, % at 10 µM; recombinant SENP1 catalytic domain, CyPet-SUMO1-YPet FRET cleavage; 360,000 tested, 0.21% active; AID 624204;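 active means inhibition at least 30% at 10 µM, raw YFP signal under a set limit, fluorescence ratio 0.5 to 1.5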;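 further: 0% = enzyme with DMSO and 100% = no enzyme wells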
#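 Material: hSENP1 catalytic domain, recombinant; medium: Tris pH 8 with BME, BSA, NP40 and catalase; compound: single concentration of 10 µM compound, 0.5% DMSO final; technique: FRET read of cyan and yellow fluorescence; timing: 50 min enzyme reaction, room temperature, light-protected; reagent: SFCypet-SUMO1-SFYpet substrate at 25 nM; control set: no-enzyme low, enzyme-DMSO high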
# TPT1 inh – C. albicans TPT1 enzyme inhibition. recombinant caTPT1, FP RNA substrate dephosphorylation. inhibition, % at 5 µM. 300,000 tested, 0.81% active. AID 1962;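 active means inhibition above the mean of all tested compounds plus 3 SD, set per screening campaign, cut at about 24% in these data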;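 further: plate controls were DMSO alone for no effect and ferristatin control at 100 nM for full effect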
# Rpn11 inh – Rpn11 (human) deubiquitinase inhibition. 360,000 tested, 0.59% active. human 26S proteasome, Ub4-pepOG fluorescence polarization; 20S core pre-blocked with epoxomicin. O00487. calls only at 20 µM;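 active means inhibition at 20 µM, scaled to each plate's controls, above about 33%, limit read from the data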
# Target sequence (O00487 whole entry, looked up): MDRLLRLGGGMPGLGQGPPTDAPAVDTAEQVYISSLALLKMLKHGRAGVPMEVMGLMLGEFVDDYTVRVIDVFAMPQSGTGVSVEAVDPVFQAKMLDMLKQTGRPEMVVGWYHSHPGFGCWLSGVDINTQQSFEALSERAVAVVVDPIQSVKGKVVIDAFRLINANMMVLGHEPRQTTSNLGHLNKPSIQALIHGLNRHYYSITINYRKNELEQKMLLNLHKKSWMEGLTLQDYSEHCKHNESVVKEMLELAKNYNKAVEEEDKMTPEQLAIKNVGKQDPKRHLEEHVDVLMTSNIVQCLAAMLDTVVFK
# An asterisk follows results filed as active; i = inactive; . = no result given; + = active, no number; ! = not confirmed by another sample.
SMILES,CSN inh,HNF4A DNA FP,UBC9 SUMO inh,SENP1 FRET inh,TPT1 inh,Rpn11 inh
Cc1ccc(/C=c2\sc3nc(-c4ccco4)nn3c2=O)o1,43*,-34,80,-8,11,.
O=C(O)CC1NC(=O)N(c2ccccc2)C1=O (stereo not given),.,.,-1,.,.,.
O=C(CSc1ccc2ccccc2n1)Nc1nsc(-c2ccc(Cl)cc2)n1,54*,9,-3,-2,0,i
COc1cccc(C(=O)Nc2ccccc2N2CCN(C(=O)c3ccccc3)CC2)c1,-1,2,.,3,.,i
COc1ccc(NC(=O)Cn2c(=O)oc3cc(S(=O)(=O)N4CCCC4)ccc32)cc1,-4,1,8,3,-2,i
Cc1cccc(N2CCN(C(=O)Cn3sc4nc(C)cc(C)c4c3=O)CC2C)c1 (stereo not given),7,5,18,3,25*,i
Cc1c(NC2=NC3(CCCCC3)Cc3ccccc32)c(=O)n(-c2ccccc2)n1C,1,-2,19,2,4,i
CCN=c1sc2ccccc2n1CC(O)COc1ccccc1 (stereo not given),-3,-2,-2,2,1,i
CCC(=O)c1ccc(/C=C/c2nc3ccccc3n2C)o1,-3,-4,62*,-24,-2,i
COc1ccc(C(C(C(=O)c2cccs2)N2CCOCC2)N2CCOCC2)cc1OC (stereo not given),8,-4,23,-5,-2,i
CCCCC(CC)CNC(=O)c1[nH]c(C)c(C(C)=O)c1C (stereo not given),-1,-1,10,1,4,i
CCN1CCN(Cc2ccc(NC(=O)c3ccc(C)c(NC(=O)c4ccno4)c3)cc2C(F)(F)F)CC1,9,5,11,-3,-1,i
CC1CCCCN1S(=O)(=O)c1ccc(C(=O)N(CCCN(C)C)c2nc3cc4c(cc3s2)OCO4)cc1 (stereo not given),6,-4,-1,3,2,i
O=C1/C(=C/c2ccncc2)SC(=S)N1C1CCCCC1,5,0,2,2,0,i
Cc1c(CC(=O)N2CCN(C(=O)C3COc4ccccc4O3)CC2)c(=O)oc2c(C)c(O)ccc12 (stereo not given),-4,-3,50*,-23,1,i
CC(=O)Nc1ccc(C2=NN(c3ccccc3)C(c3ccccc3)C2)cc1 (stereo not given),2,-4,7,-25,-1,i
COc1cccc(/C=N/n2cnc3cc(C)c(C)cc32)c1OC,-3,-4,-15,-2,-2,i
c1ccc(Oc2ccc(-n3cnnn3)cc2)cc1,1,57*,15,0,-2,i
CCCCC12CN3CCN(CC(C3)/C1=N\NC(=O)Nc1ccccc1)C2,42*,3,-11,-1,0,i
NS(=O)(=O)c1ccc(-c2ccc(/C=C3\C(=O)Nc4ccccc43)o2)cc1,.,.,-13,.,4,.
O=C(O)c1ccc2c(c1)C(=O)N(c1cccc(C(=O)/C=C/c3ccccc3)c1)C2=O,45*,-4,16,3,-1,i
Cc1ccccc1NC(=O)Cc1nc(COC(=O)c2ccc(S(C)(=O)=O)c([N+](=O)[O-])c2)cs1,9,-1,.,-1,.,i
CCC(=O)N/N=C/c1ccc(-c2ccc([N+](=O)[O-])cc2)o1,2,-10,29,-27,9,i
CCOC(=O)N1CCc2c(sc(NC(=O)c3ccc(S(=O)(=O)N4CCCC4)cc3)c2C#N)C1,16,23,15,-29,20,+
CC(=O)Nc1ccc(S(=O)(=O)c2ccc(C)cc2)cc1,5,34*,25,4,-1,i
SMILES,CSN inh,HNF4A DNA FP,UBC9 SUMO inh,SENP1 FRET inh,TPT1 inh,Rpn11 inh
COc1ccc(-c2cc3ccccc3oc2=O)cc1NC(=S)NC(=O)c1ccc2c(c1)OCCO2,11,9,-3,-44,1,i
c1coc(-c2nnc3sc(Cc4cccs4)nn23)c1,35*,-8,49,-6,3,i
O=C(Nc1nc2ccc(F)cc2s1)C1=COCCO1,-2,-2,.,-16,1,i
Cc1cccc(NC(=S)N/N=C2\CC(C)(C)Oc3ccc(O)cc32)c1,-5,36*,-20,-12,0,i
O=C(CN1C(=O)/C(=C\c2ccco2)SC1=S)Nc1ccc(O)cc1C(=O)O,70*,-37,82*,-4,11,.
O=C(CCNc1n[nH]c(=O)[nH]c1=O)N/N=C/c1ccccc1Br,-11,-2,8,1,0,i
Cc1ccc(CNC(=O)c2ccc3c(=O)n(CC4CCCO4)c(=S)[nH]c3c2)cc1 (stereo not given),3,-2,-2,0,-4,i
CCOc1cc(/C=N/NC(=O)C(N)=O)cc(Br)c1O,8,1,-2,0,-4,i
CC(C)(C)NC(=O)C1(C)CCC(=O)N1C1CCN(Cc2ccccc2)CC1 (stereo not given),86*,2,.,1,.,i
OCCNc1nc2ccccc2n1CC(O)c1ccccc1 (stereo not given),-6,120*,-1,-2,2,i
S=c1[nH]nc(-c2ccc3ccccc3n2)o1,113*,1,11,-1,3,i
O=C(O)C1CSC(c2ccncc2)N1 (stereo not given),1,-6,3,65*,-16,i
CC(=O)OCCNc1cc(N2CCN(C)CC2)c2noc3c2c1C(=O)c1ccccc1-3,-12,-20,0,12,.,i
O=[N+]([O-])c1cc(/C=N\Nc2nccs2)ccc1O,.,.,70*,.,.,.
CN(C)c1ccc(C=c2c3ccccc3n3c2cc(-c2ccc(Cl)cc2)[n+]3C)cc1,18,50*,.,-26,.,i
CC1(C)N=C(N)N=C(N)N1c1ccc(OCCCOc2ccccc2)c(Cl)c1,2,50*,1,-1,0,i
COC(=O)c1ccc(-c2ccco2)n1Cc1ccccc1Cl,49*,2,-2,4,-1,i
COc1cc(CNCCCO)ccc1OCC(=O)NC(C)(C)C,-3,3,16,2,0,i
NC(=O)c1cccc([N+](=O)[O-])c1,-2,5,.,0,.,i
